Source: ChEMBL document CHEMBL1122607, “Heterocyclic analogues of chlorcyclizine with potent hypolipidemic activity” (J Med Chem, 1984)
Where “and” joins values, the source holds several entries; their conditions need not be identical. Equal values may be shown once.

Tests used:
Rattus norvegicus [1] = assay: Minimum effective dose (MED) is the dose (mg/kg)that cause significant reduction in serum cholesterol of 30% compared to concurrent controls.; type: functional; set-up: unit: mg/kg
How it was run: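 MED was calculated from the log dose/response curve as the dose giving a statistically significant 30% fall in serum cholesterol versus concurrent controls. Measured in the 3-day oral cholesterol-fed rat screen, or in a 2-week test: groups of eight young male Wistar rats on cholesterol/cholic acid-supplemented or normal diet, dosed orally by gavage daily for 14 days, vehicle 0.5% tragacanth mucilage.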

Rattus norvegicus [2] = assay: Hypolipidemic activity was measured as reduction in rat serum cholesterol after oral administration in male Wistar rats at 100 mg/(kg day); type: functional
How it was run: (§1)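 Cholesterol-fed rats given the test compound orally by gavage on the last 3 days, with controls receiving vehicle (0.5% tragacanth mucilage). After overnight starvation, rats were killed under CO2 3 h after the last dose and bled by cardiac puncture. Serum cholesterol and triglyceride were measured by autoanalyzer and expressed as percentage reduction from control levels, with Student's t test.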

Rattus norvegicus [3] = assay: Hypolipidemic activity was measured as reduction in rat serum cholesterol after oral administration in male Wistar rats at 3 mg / (kg day); type: functional; how it was run: as §1
Rattus norvegicus [4] = assay: Hypolipidemic activity was measured as reduction in rat serum cholesterol after oral administration in male Wistar rats at 30 mg / (kg day); type: functional; how it was run: as §1
Rattus norvegicus [5] = assay: Hypolipidemic activity was measured as reduction in rat serum triglyceride after oral administration in male Wistar rats at 1 mg / (kg day); type: functional; how it was run: as §1
Rattus norvegicus [6] = assay: Hypolipidemic activity was measured as reduction in rat serum triglyceride after oral administration in male Wistar rats at 10 mg / (kg day); type: functional; how it was run: as §1
Rattus norvegicus [7] = assay: Hypolipidemic activity was measured as reduction in rat serum triglyceride after oral administration in male Wistar rats at 3 mg / (kg day); type: functional; how it was run: as §1
Rattus norvegicus [8] = assay: Hypolipidemic activity was measured as reduction in rat serum triglyceride after oral administration in male Wistar rats at 30 mg / (kg day); type: functional; how it was run: as §1
Rattus norvegicus [9] = assay: Hypolipidemic activity was measured as reduction in rat serum cholesterol after oral administration in male Wistar rats at 1 mg / (kg day); type: functional; how it was run: as §1
Rattus norvegicus [10] = assay: Hypolipidemic activity was measured as reduction in rat serum cholesterol after oral administration in male Wistar rats at 10 mg / (kg day); type: functional; how it was run: as §1
[11] = The therapeutic safety margin (TSM) is the ratio of the minimum lethal dose (mg/kg)to the MED; type: ADME, organism-based; details: in vivo
How it was run: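 Young male Wistar rats, eight per group, on cholesterol/cholic acid-supplemented or normal diet; graded oral gavage doses daily for 14 days; vehicle controls (0.5% tragacanth mucilage). Mortalities recorded to give the minimum lethal daily dose. After overnight fasting, serum cholesterol assayed by autoanalyzer. MED is the dose giving a significant (t test) 30% cholesterol fall, from the log dose/response curve. TSM = minimum lethal dose/MED.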

Rattus norvegicus [12] = assay: Hypolipidemic activity was measured as reduction in rat serum triglyceride after oral administration in male Wistar rats at 100 mg / (kg day); type: functional; how it was run: as §1
Rattus norvegicus [13] = assay: Hypolipidemic activity was measured as reduction in rat serum triglyceride after oral administration in male Wistar rats at 50 mg / (kg day); type: functional; how it was run: as §1
Rattus norvegicus [14] = assay: Hypolipidemic activity was measured as reduction in rat serum cholesterol after oral administration in male Wistar rats at 20 mg / (kg day); type: functional; how it was run: as §1
Rattus norvegicus [15] = assay: Hypolipidemic activity was measured as reduction in rat serum cholesterol after oral administration in male Wistar rats at 50 mg / (kg day); type: functional; how it was run: as §1
Rattus norvegicus [16] = assay: Hypolipidemic activity was measured as reduction in rat serum triglyceride after oral administration in male Wistar rats at 20 mg / (kg day); type: functional; how it was run: as §1
Rattus norvegicus [17] = assay: Hypolipidemic activity was measured as reduction in rat serum cholesterol after oral administration in male Wistar rats at 100 mg / (kg day); type: functional; how it was run: as §1
Rattus norvegicus [18] = assay: Hypolipidemic activity was measured as reduction in rat serum cholesterol after oral administration in male Wistar rats at 200 mg/(kg day); type: functional; how it was run: as §1
Rattus norvegicus [19] = assay: Hypolipidemic activity was measured as reduction in rat serum cholesterol after oral administration in male Wistar rats at 200 mg / (kg day); type: functional; how it was run: as §1
Rattus norvegicus [20] = assay: Hypolipidemic activity was measured as reduction in rat serum triglyceride after oral administration in male Wistar rats at 200 mg / (kg day); type: functional; how it was run: as §1

SMILES | MED (Rattus norvegicus [1]) | Reduction (Rattus norvegicus [2]) | Reduction (Rattus norvegicus [3]) | Reduction (Rattus norvegicus [4]) | Reduction (Rattus norvegicus [5]) | Reduction (Rattus norvegicus [6]) | Reduction (Rattus norvegicus [7]) | Reduction (Rattus norvegicus [8]) | Reduction (Rattus norvegicus [9]) | Reduction (Rattus norvegicus [10]) | therapeutic safety margin (minimum lethal dose / MED) [11] | Reduction (Rattus norvegicus [12]) | Reduction (Rattus norvegicus [13]) | Reduction (Rattus norvegicus [14]) | Reduction (Rattus norvegicus [15]) | Reduction (Rattus norvegicus [16]) | Reduction (Rattus norvegicus [17]) | Reduction (Rattus norvegicus [18]) | Reduction (Rattus norvegicus [19]) | Reduction (Rattus norvegicus [20])
Cc1noc(C)c1C(=C1CCN(C)CC1)c1ccc(C(C)C)cc1 | 1 | 82% | 58% | 89% | 13% | 78% | 43% | 93% | 31% | 83% | 50 | 90% | – | – | – | – | – | – | – | –
COc1ccccc1C(c1ccns1)N1CCN(C)CC1 (stereo not given) | 80 | 38% | – | – | – | – | – | – | – | – | – | 13% | 32% | 3% | 31% | 22% | – | – | – | –
Cc1cc(C(c2ccccc2)N2CCN(C)CC2)sn1 (stereo not given) | – | – | – | – | – | – | – | – | – | – | – | – | – | – | – | – | 21% | 36% | – | –
Cc1cc(C(=C2CCN(C)CC2)c2ccc(C(C)C)cc2)sn1 | 6 | 83% | 26% | 87% | 3% | 34% | 37% | 76% | 19% | 62% | 5 | 96% | – | – | – | – | – | – | – | –
CN1CCN(C(c2ccccc2)c2ccns2)CC1 (stereo not given) | – | – | – | – | – | – | – | – | – | – | – | – | 13% | – | 34% | – | – | – | 68% | 46%
CN1CCN(C(c2ccc(Cl)cc2)c2ccns2)CC1 (stereo not given) | 84 | 38% | – | – | – | – | – | – | – | – | – | 41% | 38% | – | 17% | – | – | – | 63% | 37%
CC(C)c1ccccc1C(c1ccns1)N1CCN(C)CC1 (stereo not given) | 10 | 77% | 15% | 43% | – | 31% | 14% | 36% | – | 32% | – | 71% | – | – | – | – | – | – | – | –
Cc1cnsc1C(c1ccc(C(C)C)cc1)N1CCN(C)CC1 (stereo not given) | 3 | 68% | 31% | 69% | – | 42% | 5% | 64% | – | 48% | 30 | 89% | – | – | – | – | – | – | – | –
Cc1noc(C)c1C(c1ccc(C(C)C)cc1)N1CCN(C)CC1 (stereo not given) | 2 | 87% | 41% and 30% | 80% | 31% | 35% | – | 69% | 8% | 67% | 100 | 66% | – | – | – | – | – | – | – | –
Cc1cnsc1C(c1ccc(C(C)C)cc1)N1CCNCC1 (stereo not given) | 2 | 86% | 44% | 87% | 15% | 48% | 2% | 76% | 16% | 70% | 10 | 81% | – | – | – | – | – | – | – | –
COc1ccccc1C(c1cc(C)ns1)N1CCN(C)CC1 (stereo not given) | – | – | – | – | – | – | – | – | – | – | – | – | 17% | – | 26% | – | – | – | 75% | 78%
CC(C)c1ccc(C(c2ccns2)N2CCNCC2)cc1 (stereo not given) | 1 | 84% | 57% | 74% | 24% | 65% | 18% | 87% | 37% | 62% | 4 | 90% | – | – | – | – | – | – | – | –
Cc1cc(C(c2ccccc2C)N2CCN(C)CC2)sn1 (stereo not given) | 22 | – | – | – | – | – | – | – | – | – | 10 | – | 26% | 27% | 56% | 14% | – | – | 65% | 84%
